# Screening results: PubChem, several laboratories
# Shown are actives, neighbours in structure and some others; about 1.9% of the full set was active somewhere.
# Dynein transport: dynein cargo transport inhibition | 3617.4 mouse cells, GR-EGFP nuclear translocation imaging; test concentration mostly 20 µM; stimulated with dexamethasone, 1 µM; hits give low values | z-score, hits read low | 220,000 tested, 0.47% active;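 active = plate z-score of nuclear minus cytoplasmic receptor signal below a set negative limit, without overly bright fluorescence or cell loss, cut at about -3.5 in these data, passing the limit was not always enough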;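 also: z-score of nuclear minus cytoplasmic ring GR-EGFP intensity difference per well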
#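 medium = tetracycline-free induction medium containing charcoal-stripped FBS | probe or stimulus = dexamethasone, 1.0 µM final | timing = 48 h induction, then 1 h compound, then 30 min agonist, 37 °C | detection = automated 10x imaging of fixed Hoechst-stained cells | read-out basis = nuclear versus cytoplasmic GR-EGFP signal, averaged per well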
# pCIP destab: compounds decreasing mouse p/CIP protein stability | Q05BA5 | AID 1984 | 290,000 tested, 0.01% active | decrease of EGFP signal, % at 10 µM | F442A p/CIP-EGFP cells, EGFP fluorescence, 16 h;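 active = EGFP signal decrease of at least 30% at 10 µM or well 3 SD below plate mean, unless failing retest; inactive = the rest, including hits failing retest or dose response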
# p47phox inh: inhibitors of human p47phox binding; AID 1274; P14598; 220,000 tested, 0.53% active; p47phox/p22phox peptide binding, fluorescence polarization, 2 h; inhibition, % at 24.7 µM;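 active = inhibition above about 30%, limit read from the data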;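 also: 0% = p47phox with labelled peptide and 100% = labelled peptide alone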
# Target sequence (P14598 whole entry, looked up): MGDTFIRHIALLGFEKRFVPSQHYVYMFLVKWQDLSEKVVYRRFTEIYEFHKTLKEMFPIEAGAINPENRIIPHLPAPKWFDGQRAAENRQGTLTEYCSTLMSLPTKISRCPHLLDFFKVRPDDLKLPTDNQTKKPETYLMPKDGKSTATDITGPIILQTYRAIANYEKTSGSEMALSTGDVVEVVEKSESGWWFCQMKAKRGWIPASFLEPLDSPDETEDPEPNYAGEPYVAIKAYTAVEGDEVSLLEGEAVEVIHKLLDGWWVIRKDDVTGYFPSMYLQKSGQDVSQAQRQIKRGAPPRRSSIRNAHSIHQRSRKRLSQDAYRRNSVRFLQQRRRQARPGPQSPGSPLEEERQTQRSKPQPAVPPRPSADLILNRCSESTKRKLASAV
# RAM inhibit: inhibitors of the yeast RAM network | 190,000 tested, 1.8% active | inhibition, % at 50 µM | S. cerevisiae dse1pr::URA3 reporter, 5-FOA growth OD615, 2 d; analog-sensitive cbk1-as2 kinase mutant strain | AID 868;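 active = inhibition above a set limit, 3 SD over mean compound inhibition, cut at about 8.4% in these data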;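 also: 0% = DMSO-only wells with no growth and 100% = 10 µM 1-NA-PP1 full growth; inhibition rescues growth on 5-FOA so higher OD means more RAM inhibition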
# Active calls of the source: *; x = no result given; + = active, no number.
SMILES,Dynein transport,pCIP destab,p47phox inh,RAM inhibit
CC1=CC(C)(C)N(S(=O)(=O)c2ccc(C)cc2)c2ccccc21,-0.4,-19,-8,8.7*
CCC1CCC(C(=O)NC(C(=O)NCCN2CCOCC2)C(C)C)CC1 (stereo not drawn),x,-25,x,x
CCOC(=O)c1cc(-c2ccccc2)sc1NC(=O)CSc1nnnn1C,0.77,1,-58,8.4*
Cc1ccccc1CSCCNS(C)(=O)=O,0.28,7,-8,1
COc1ccc(NC(=O)CCn2nc(C)cc2C)cc1,-0.83,2,56*,1
CCN(CC)S(=O)(=O)c1cc(C(=O)Nc2cc(C)on2)c(Cl)cc1Cl,x,5,x,x
COc1cccc(C(=O)NC(=S)Nc2ccc3oc(=O)ccc3c2)c1,-0.14,-15,37*,6
COc1ccc(S(=O)(=O)Nc2cc(C)on2)cc1,x,2,x,x
CCCc1nn2c(=O)c(C(c3ccc(C)cc3)c3c(O)nc4sc(CCC)nn4c3=O)c(O)nc2s1,2.4,-28,149*,1
CN(Cc1ccccc1)c1nc2c(c(=O)[nH]c(=O)n2C)n1CCSc1ncccn1,-0.0091,x,x,x
O=[N+]([O-])c1cc(S(=O)(=O)C(F)(F)F)ccc1Sc1nc2ccccc2s1,-3.4,-15,-9,8.5*
COc1ccc(/C=C2/SC(=O)N(CCNC(=O)C3CCCN3C(=O)c3cccs3)C2=O)cc1 (stereo not drawn),-0.55,-22,-19,8
O=C1C(=Cc2cccn2-c2ccccc2)C(=O)c2ccccc21,-0.34,-1,33*,4
Cc1cc(C)nc(N/C(=N\S(=O)(=O)Cc2ccccc2)Nc2ccccc2Br)n1,1.9,-5,5,2
CCc1ccc(-n2c(SCc3c(C)noc3C)nnc2-c2ccncc2)cc1,-1.5,-13,-1,0
O=C(c1nn2c(C(F)(F)F)cc(-c3ccccc3)nc2c1Cl)N1CCN2CCCC2C1 (stereo not drawn),x,5,x,x
O=C(Cc1cccs1)Nc1cccc(-c2ccc3nncn3n2)c1,-0.2,8,-10,8.5*
O=C(/C=C/c1ccc(F)cc1)N1CCN(c2ccccn2)CC1,-0.46,-12,-10,3
COc1cc(NC(=O)Cn2c(=O)n(CC3CCCO3)c(=O)c3ccccc32)cc(OC)c1 (stereo not drawn),-0.3,-3,-5,10*
COc1ccc(CN(CCC(c2ccc(F)cc2)C2CCOC(C)(C)C2)C(=O)c2ccco2)cc1 (stereo not drawn),-0.28,-16,7,9.8*
CCOC(=O)c1sc(NC(=O)C2CC(=O)N(c3ccc(C)cc3)C2)nc1C (stereo not drawn),x,-7,x,x
COc1cccc(NC2=C(Cl)C(=O)OC2OC(=O)c2ccco2)c1 (stereo not drawn),-1.3,2,-2,2
CN(C)c1ccc(Cl)cc1N,-1.1,-6,-7,0
CC(=O)NCc1cccc(CNC(C)=O)n1,-0.16,-14,2,1
CCOC(=O)N1CCN(CCC(=O)c2ccc(Br)cc2)CC1,x,2,x,x
SMILES,Dynein transport,pCIP destab,p47phox inh,RAM inhibit
CCc1ccc2c(c1)C(NC(C)=O)C(=O)N2CCN1CCOCC1 (stereo not drawn),x,-8,x,x
COc1ccc2nc(/N=C/c3c(C)[nH]n(-c4ccc(C)cc4)c3=O)sc2c1,-0.61,3,34*,0
CCCOC(=O)c1cc(-c2ccc(/C=C3/C(=O)N(C)C(=O)C(C#N)=C3C)o2)ccc1Cl,-3.7*,x,x,x
Cc1cc(C)n(CCC(=O)Nc2ccc3c(c2)OCCO3)n1,x,0,x,x
O=C(O)CCC(=O)N1CCc2c([nH]c3ccccc23)C1C(F)(F)F (stereo not drawn),x,4,x,x
CCCC[C@H](CN(N=O)[C@@H](Cc1ccccc1)CN(C)N=O)N(CCc1ccccc1)N=O,-0.25,-2,-9,8.9*
O=C(CSc1nnc(-c2n[nH]c3ccccc23)n1-c1ccccc1)Nc1cccc(Cl)c1,-0.81,-18,-15,8.8*
CC1=Nc2nc(N3CCCCC3)c(C#N)c3c4c(nc(c23)N1)N(c1ccc(C(C)C)cc1)C(=O)C4,-0.67,-17,-102,9.3*
COc1cc(C2N=C(c3ccccc3)NO2)cc(Br)c1O (stereo not drawn),3.2,5,+,2
COc1cc(/C=C/C(=O)OCC(=O)Nc2cc(S(=O)(=O)N(C)C)ccc2Cl)ccc1O,0.56,-1,1,x
O=C(NCCN1CCCCC1)c1ccc(Oc2cc(Cl)cc(Cl)c2)o1,-0.62,-8,30*,x
CCOc1ccc(Cn2c3ccc(OC)cc3c3nc4ccccc4nc32)cc1,-0.84,4,44*,3
O=C(c1cc(-c2ccncc2)nc2ccc(Cl)cc12)N1CCN(Cc2ccc3c(c2)OCO3)CC1,-0.092,-10,48*,0
CCOC(=O)N1CCC(NC(=O)c2cccn3c(=O)c4cc(Br)ccc4nc23)CC1,-0.41,40*,19,1
CC(=O)Oc1oc(-c2ccccc2)nc1C=Nc1ccc(N(C)C)cc1,-2.1,-10,1,x
CC(C)OC(=O)c1cn(-c2ccccc2)nc1-c1ccc2c(c1)OCCO2,0.8,-3,-10,11*
CCOC(=O)N1CCN(C(=O)Cn2nc(C)n3nc(-c4ccccc4)cc3c2=O)CC1,x,-13,x,x
Cc1cccc(NC(=S)NC(=O)Cc2ccccc2)c1C,x,0,x,x
Cc1ccc(NC(=O)CSc2ncccn2)c([N+](=O)[O-])c1,0.25,-20,2,-1
CCCCOc1ccc(S(=O)(=O)Nc2ccc(NC(C)=O)cc2)cc1,0.18,-11,-4,0
CCN(c1cccc(C)c1)S(=O)(=O)c1cn(CC(=O)OC)c2ccc([N+](=O)[O-])cc12,x,-1,x,x
CCOC(=O)c1cccc(N2C(=O)c3ccccc3S2(=O)=O)c1,0.25,-4,81*,-1
CCc1nnc(NC(=O)c2c(O)c3cccc4c3n(c2=O)CC4)s1,x,-5,x,x
CC(=O)Nc1ccc2nc(NC(=O)COc3ccccc3Cl)sc2c1,-0.57,-3,-11,9.9*
CCNC(=O)c1c(NC(=O)c2cc(-c3cc(C)ccc3O)n[nH]2)sc2c1CCCC2,0.87,7,52*,8
SMILES,Dynein transport,pCIP destab,p47phox inh,RAM inhibit
CCCNS(=O)(=O)c1ccc(OC)c(Cl)c1Cl,-0.092,-8,30*,-1
COc1cccc(C(=O)/C=C/c2ccc(SC)cc2)c1,-0.92,-10,-10,9.2*
COC(=O)c1ccc(COC(=O)c2ccccn2)cc1,-0.18,-8,-1,-1
COc1ccc(C2C(Oc3ccccc3C)C(=O)N2Cc2ccc(F)cc2)cc1OC (stereo not drawn),-0.46,-4,7,8.9*
COc1c(F)c(F)c(C(=O)Nc2ccc3oc(-c4ccncc4)nc3c2)c(F)c1F,0.16,-13,-60,8.9*
Cc1ccc(-c2csc3ncnc(NS(=O)(=O)c4ccc(Cl)cc4)c23)cc1,1.4,-3,-8,9.2*
O=S(=O)(c1ccccc1)N(CC1CO1)c1cccc2ccccc12 (stereo not drawn),2.3,-11,-3,2
O=C(OCC(=O)N1CCN(C(=O)c2ccco2)CC1)c1cc(-c2ccc(Cl)c(Cl)c2Cl)nc2ccccc12,1.1,-1,37*,9.5*
NC1=NC[C@H](Cc2ccc(O)cc2)N1CCc1cccc2ccccc12,0.36,-21,63*,x
